The results in this text go back to ChEMBL document CHEMBL1146121 (J Med Chem, 2006).

Each structure is given as a SMILES string.

Test [1] concerns the target T1, 1-deoxy-D-xylulose 5-phosphate reductoisomerase (Escherichia coli K-12, UniProt P45568).
T1 sequence (P45568 whole entry): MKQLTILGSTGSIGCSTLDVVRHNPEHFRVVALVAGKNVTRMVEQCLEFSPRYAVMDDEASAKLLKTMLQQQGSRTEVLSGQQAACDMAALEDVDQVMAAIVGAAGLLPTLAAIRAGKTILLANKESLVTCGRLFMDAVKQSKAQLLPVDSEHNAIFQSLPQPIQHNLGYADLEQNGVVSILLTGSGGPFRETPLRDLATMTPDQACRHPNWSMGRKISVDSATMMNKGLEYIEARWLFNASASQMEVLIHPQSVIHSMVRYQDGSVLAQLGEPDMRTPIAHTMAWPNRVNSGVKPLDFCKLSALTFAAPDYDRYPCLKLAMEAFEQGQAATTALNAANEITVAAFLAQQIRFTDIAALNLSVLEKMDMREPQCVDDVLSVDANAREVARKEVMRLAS
Description: Inhibition of recombinant Escherichia coli DXR. Summed up: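 Enzyme activity measured as conversion of DOXP to MEP, read out via the NADPH dependence of the reductoisomerase reaction.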

Test [2] deals with Plasmodium falciparum. Briefly: Inhibition of Plasmodium falciparum Dd2. Type of test: functional, organism-based. Summed up: (§1)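 Intraerythrocytic parasites cultured with the test agent in a semiautomated microdilution format. Growth was followed by incorporation of tritium-labelled hypoxanthine.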
Test [3] has as its system Plasmodium falciparum. Briefly: Inhibition of Plasmodium falciparum 3D7. Type of test: functional, organism-based. The essentials: as §1

On to `CC(=O)N(O)C[C@@H]1C[C@H]1P(=O)(O)O`, for which the IC50 in test [1] is 50 nM; in test [2], 480 nM; in test [3], 320 nM.

Turning to `O=CN(O)C[C@@H]1C[C@H]1P(=O)(O)O`, the IC50 in test [1] amounted to 313 nM; in test [2], 2000 nM; in test [3], 2100 nM.

Take `CC(=O)N(O)CC1CC1P(=O)(O)O` (centres undefined): the IC50 in test [1] came out at 160 nM.

With `CCC(=O)N(O)C[C@@H]1C[C@H]1P(=O)(O)O`, the IC50 in test [1] was greater than 3000 nM.

With `CC(=O)N(O)CC1CC1(c1ccccc1)P(=O)(O)O` (centres undefined), the IC50 in test [1] was greater than 30000 nM.

As to `O=CN(O)CCCP(=O)(O)O` [FOSMIDOMYCIN], the IC50 in test [2] turned out to be 480 nM; in test [3], 400 nM.

For `CC(=O)N(O)CCCP(=O)(O)O` [FR-900098], the values for the IC50 in test [1], in test [2] and in test [3] were 58 nM, 280 nM and 240 nM, respectively.
